Assay results published in paper PMC6022754 (Bioorganic & medicinal chemistry letters, 2017).

Key:
[1] = test system: human colon tumor xenograft; settings: human colon tumor xenograft model; cited from earlier work
[2] = computed physicochemical properties; settings: LipE = pCC50 (HT29) – logD (at pH 7.4)
In short: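 Lipophilic efficiency: CC50 taken from whole-cell HT29 growth-inhibition screening, not an enzymatic target-based assay. The value is converted to pCC50, and logD at pH 7.4 is subtracted from it.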

[3] = test system: HT29 colorectal carcinoma cell line; assay: quantitative high-throughput screening, HT29 cell growth inhibition; assay type: cell-based; settings: HT29 cells, vs SSA (1)
[4] = test system: MDA-MB-231 breast cancer cell line; assay: quantitative high-throughput screening, MDA-MB-231 cell growth inhibition; assay type: cell-based; settings: MDA-MB-231 cells, vs SSA (1)
[5] = test system: PC3 prostate cancer cell line; assay: quantitative high-throughput screening, PC3 cell growth inhibition; assay type: cell-based; settings: PC3 cells, vs SSA (1)
[6] = BJ cell cytotoxicity counter screen; assay type: cell-based; settings: human, BJ cells (normal human foreskin fibroblast cell line)

Question: Which “in vivo antitumor activity” value [1] does the source give for `CSc1ccc(/C=C2/C(C)=C(CC(=O)NCCN(C)C)c3cc(F)ccc32)cc1` [Compound 1, sulindac sulfide amide] here?
Answer: The value was “comparable to sulindac”.

Question: What about the LipE [2] of the same compound?
Answer: The LipE was 1.78.

Question: With `CSc1ccc(/C=C2/C(C)=C(CC(=O)NCCCN(C)C)c3cc(F)ccc32)cc1` [Compound 2] as the compound, how does the “reduction of activity compared to lead compound 1, HT29” value [3] read?
Answer: The value was 4 fold.

Question: And the “reduction of activity compared to lead compound 1, MDA-MB-231” value [4]?
Answer: Its value is 2 fold.

Question: What about the “reduction of activity compared to lead compound 1, PC3” value [5] of the same compound?
Answer: The value was 2 fold.

Question: For `CCN(CC)CCCNC(=O)CC1=C(C)/C(=C/c2ccc(SC)cc2)c2ccc(F)cc21` [Compound 4], which EC50 [6] is on record?
Answer: The EC50 was over 7.57 µM.

Question: Which EC50 [6] does the source give for `CSc1ccc(/C=C2/C(C)=C(CC(=O)N(C)CCN(C)C)c3cc(F)ccc32)cc1` [Compound 5] here?
Answer: The EC50 was over 7.57 µM.

Question: Which EC50 [6] does the source give for `CC1=C(CC(=O)NCCCN(C)C)c2cc(F)ccc2/C1=C\c1nc2ccccc2s1` [Compound 33] here?
Answer: The EC50 was over 7.57 µM.

Question: With `CC1=C(CC(=O)N(C)CCN(C)C)c2cc(F)ccc2/C1=C\c1nc2ccccc2s1` [Compound 35] as the compound, how does the EC50 [6] read?
Answer: Its EC50 is over 7.57 µM.

Question: For `CSc1ccc(/C=C2/C(C)=C(CC(=O)NCCC3CCCN3C)c3cc(F)ccc32)cc1` (centres unmarked) [Compound 41], which LipE [2] is on record?
Answer: Its LipE is over 3.

Question: Which EC50 [6] does the source give for `CSc1ccc(/C=C2/C(C)=C(CC(=O)N3CCC[C@H]3CN3CCCC3)c3cc(F)ccc32)cc1` [Compound 43] here?
Answer: The EC50 was over 7.57 µM.

Question: For `CSc1ccc(/C=C2/C(C)=C(CC(=O)N3CCN(CCCN(C)C)CC3)c3cc(F)ccc32)cc1` [Compound 44], which EC50 [6] is on record?
Answer: Its EC50 is over 7.57 µM.

Question: For `CSc1ccc(/C=C2/C(C)=C(CC(=O)N3CCN(CCN(C)C)CC3)c3cc(F)ccc32)cc1` [Compound 45], which EC50 [6] is on record?
Answer: The EC50 was over 7.57 µM.

Question: Which EC50 [6] does the source give for `CSc1ccc(/C=C2/C(C)=C(CC(=O)N3CCN(c4ccncc4)CC3)c3cc(F)ccc32)cc1` [Compound 46] here?
Answer: Its EC50 is over 7.57 µM.

Question: With `CSc1ccc(/C=C2/C(C)=C(CC(=O)N3CCCN(C)CC3)c3cc(F)ccc32)cc1` [Compound 50] as the compound, how does the EC50 [6] read?
Answer: Its EC50 is over 7.57 µM.

Question: With `COc1cc(/C=C2/C(C)=C(CC(=O)N3CCN(c4ccncc4)CC3)c3cc(F)ccc32)cc(OC)c1OC` [Compound 59] as the compound, how does the EC50 [6] read?
Answer: The EC50 was over 7.57 µM.

Question: Which results are given for `CC1=C(CC(=O)NCCN2CCCC2)c2cc(F)ccc2/C1=C\c1nc2ccccc2s1` [Compound 61]?
Answer: EC50 [6]: > 7.57 µM; LipE [2]: > 3

Question: Which EC50 [6] does the source give for `CC1=C(CC(=O)N2CCN(CCCN(C)C)CC2)c2cc(F)ccc2/C1=C\c1nc2ccccc2s1` [Compound 62] here?
Answer: The EC50 was over 7.57 µM.

Question: What about the LipE [2] of the same compound?
Answer: Its LipE is over 3.

Question: Which EC50 [6] does the source give for `CC1=C(CC(=O)N2CCN(c3ccncc3)CC2)c2cc(F)ccc2/C1=C\c1nc2ccccc2s1` [Compound 63] here?
Answer: The EC50 was over 7.57 µM.

Question: For `CSc1ccc(/C=C2/C(C)=C(CC(=O)NCc3ccccc3)c3cc(F)ccc32)cc1` [Compound 72], which “reduction of activity compared to lead compound 1, HT29” value [3] is on record?
Answer: The value was 4 fold.

Question: And the “reduction of activity compared to lead compound 1, MDA-MB-231” value [4]?
Answer: Its value is 1.5 fold.

Question: What about the “reduction of activity compared to lead compound 1, PC3” value [5] of the same compound?
Answer: Its value is 4 fold.

Question: With `CC1=C(CC(=O)NCc2ccccc2)c2cc(F)ccc2/C1=C\c1ccc([S+](C)[O-])cc1` (centres unmarked) [Compound 79] as the compound, how does the EC50 [6] read?
Answer: Its EC50 is over 7.57 µM.

Question: For `COc1cc(/C=C2/C(C)=C(CC(=O)N(C)CCN(C)C(=O)[C@@H](N)C(C)C)c3cc(F)ccc32)cc(OC)c1OC` [Compound 89], which EC50 [6] is on record?
Answer: The EC50 was over 7.57 µM.
